Sampled rows, rich in hits. Any-hit rate of the full collection: about 1.9%.
M4 ag = CHRM4 agonism in calcium assay; P08173; CHO-K1 hM4/Gqi5, Fluo-8 calcium fluorescence; vehicle 0%, full acetylcholine response 100%; activation, % at 3 µM; 360,000 compounds, 0.14% hits;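 active means activation above the run mean over all test wells plus 3 SD, cut at about 32% in these data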;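 further: peak over basal fluorescence ratio per well then scaled between controls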
CHRM5 antagonist = CHRM5 antagonism in calcium assay. P08912. CHO-hM5 cells, Fluo-8 calcium fluorescence, ACh EC80. inhibition, % at 3 µM. 360,000 compounds, 0.59% hits;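 active means inhibition above a per-plate cutoff, the mean of that plate's test compounds plus 3 SD, cut at about 27% in these data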
Target sequence (P08912 whole entry, looked up): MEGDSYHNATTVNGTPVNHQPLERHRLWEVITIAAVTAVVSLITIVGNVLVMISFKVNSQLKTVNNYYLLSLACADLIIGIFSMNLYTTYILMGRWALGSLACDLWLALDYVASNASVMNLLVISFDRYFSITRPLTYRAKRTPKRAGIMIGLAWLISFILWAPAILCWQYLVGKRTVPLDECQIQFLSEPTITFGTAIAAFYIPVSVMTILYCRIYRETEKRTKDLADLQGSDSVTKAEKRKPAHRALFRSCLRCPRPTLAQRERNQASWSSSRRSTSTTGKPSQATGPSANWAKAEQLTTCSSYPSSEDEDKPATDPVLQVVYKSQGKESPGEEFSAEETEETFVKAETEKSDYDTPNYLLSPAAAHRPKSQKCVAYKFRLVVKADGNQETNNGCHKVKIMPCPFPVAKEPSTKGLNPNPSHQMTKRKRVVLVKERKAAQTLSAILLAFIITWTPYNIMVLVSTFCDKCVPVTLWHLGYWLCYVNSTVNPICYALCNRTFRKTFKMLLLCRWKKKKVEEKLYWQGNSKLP
M4 antag = antagonists of human muscarinic M4 receptor (CHRM4) | CHO-hM4 cells, ACh EC80, Fluo-8 calcium fluorescence | inhibition, % at 3 µM | AID 624125 | 360,000 compounds, 0.73% hits;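 active means inhibition above its plate's cutoff, the mean inhibition of sample wells plus 3 SD, cut at about 27% in these data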
M4 PAM = CHRM4 positive allosteric modulation; CHO-K1 hM4/Gqi5, Fluo-8 calcium fluorescence, ACh EC20; 0% = ACh EC20, 100% = maximal ACh; activation, % at 3 µM; P08173; 360,000 compounds, 0.4% hits; AID 624126;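 active means activation above its plate's cutoff, the mean activation of sample wells plus 3 SD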
CHRM5 PAM = potentiates acetylcholine response at human M5 receptor. P08912. CHO-K1 hM5, Fluo-8 calcium, ACh EC20 PAM; 0% = ACh EC20, 100% = ACh EC100. activation, % at 3 µM. 360,000 compounds, 0.3% hits;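 active means activation above the run cutoff, the mean activation of all test compounds plus 3 SD, cut at about 18% in these data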
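Test system: CHO-K1 hM5 cells / Doses: single-point, 3 µM nominal / Times: Post-acetylcholine fluorescence recording 140 s / Technique: Fluo-8 calcium fluorescence / Measure: Max/basal fluorescence ratio as % of EC20–EC100 ACh window / Benchmarks: low control EC20 acetylcholine (0%), high control EC100 acetylcholine (100%) / Replicates: one well per compound, no replicates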
CHRM5 agonist = agonists of human muscarinic M5 receptor (CHRM5) | AID 624037 | activation, % at 3 µM | CHO-K1 hM5 cells, Fluo-8 calcium fluorescence; 0% DMSO wells, 100% maximal acetylcholine response | 360,000 compounds, 0.19% hits;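 active means activation above the run's mean over test compounds plus 3 SD, cut at about 23% in these data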;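 further: signal is peak over basal fluorescence ratio across the kinetic read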
Numbers stand for hits.

`Cc1ccc(C2=NNC(c3ccc(Cl)cc3)=Nc3ccccc32)o1` gave M4 ag inactive, CHRM5 antagonist inactive, M4 antag inactive, M4 PAM 25, CHRM5 PAM inactive and CHRM5 agonist inactive.
`COc1cc(/C=C2\SC(=S)N(C(C(=O)O)c3ccccc3)C2=O)ccc1O` (stereo not drawn) gave M4 ag 40.4, CHRM5 antagonist 27.1, M4 antag inactive, M4 PAM inactive, CHRM5 PAM inactive and CHRM5 agonist 40.3.
Screening CCN(C(=O)Cn1cc(C(=O)C(=O)N2CCOCC2)c2ccccc21)c1ccccc1 returned M4 ag inactive, CHRM5 antagonist inactive, M4 antag inactive, M4 PAM inactive, CHRM5 PAM inactive and CHRM5 agonist inactive.
`O=C(CCS(=O)(=O)c1cccs1)Nc1ccc(C(=O)NC2CCCC2)cc1` gave M4 ag inactive, CHRM5 antagonist inactive, M4 antag inactive, M4 PAM inactive, CHRM5 PAM inactive and CHRM5 agonist inactive.
Screening COc1ccc(CNC(=O)c2ccc3c(c2)NC(=O)C(C)S3)cc1 (stereo not drawn) returned M4 ag inactive, CHRM5 antagonist inactive, M4 antag inactive, M4 PAM inactive, CHRM5 PAM inactive and CHRM5 agonist inactive.
For Cc1c(NC(=O)c2cc(-n3cnnc3)ccc2Cl)cccc1-c1nc2ccccc2s1 the results were M4 ag inactive, CHRM5 antagonist inactive, M4 antag inactive, M4 PAM inactive, CHRM5 PAM inactive and CHRM5 agonist inactive.
`CC(=O)N1CCN(c2ccc(NCc3ccc4c(c3)OCO4)cc2)CC1` gave M4 ag inactive, CHRM5 antagonist inactive, M4 antag inactive, M4 PAM 23, CHRM5 PAM inactive and CHRM5 agonist inactive.
Cc1ccccc1C(=O)NC1CC2CCCC(C1)N2CC(C)C (stereo not drawn) was read as M4 ag inactive, CHRM5 antagonist inactive, M4 antag 27, M4 PAM inactive, CHRM5 PAM inactive and CHRM5 agonist inactive.
COc1ccc(CCC(C)N2CCC(Oc3ccc(C(=O)N4CCCC4)cc3)CC2)cc1 (stereo not drawn) was read as M4 ag inactive, CHRM5 antagonist inactive, M4 antag 42, M4 PAM inactive, CHRM5 PAM inactive and CHRM5 agonist inactive.
CC(=O)Nc1cc(-c2ccccc2N(C)C)cn2c(-c3cccc(C(F)(F)F)c3)cnc12 was read as M4 ag inactive, CHRM5 antagonist inactive, M4 antag inactive, M4 PAM inactive, CHRM5 PAM inactive and CHRM5 agonist inactive.
For O=C1C=CC(=Nc2cccc3c2C(=O)c2ccccc2-3)O1 the results were M4 ag 67, CHRM5 antagonist inactive, M4 antag inactive, M4 PAM inactive, CHRM5 PAM inactive and CHRM5 agonist 45.
COCCNS(=O)(=O)c1ccc2c(c1)C(=NO)c1cc(S(=O)(=O)NCCOC)ccc1-2 was read as M4 ag inactive, CHRM5 antagonist inactive, M4 antag inactive, M4 PAM inactive, CHRM5 PAM inactive and CHRM5 agonist inactive.
Screening CCOC(=O)[C@]12CCCC=C1N(Cc1ccco1)C(=O)[C@H](CC(=O)NCc1cccc3ccccc13)C2 returned M4 ag inactive, CHRM5 antagonist inactive, M4 antag inactive, M4 PAM inactive, CHRM5 PAM inactive and CHRM5 agonist inactive.
For COc1cccc(C(=O)NC2CC(C)(C)Cc3c2cnn3-c2cccc(F)c2)c1OC (stereo not drawn) the results were M4 ag inactive, CHRM5 antagonist 28, M4 antag inactive, M4 PAM inactive, CHRM5 PAM inactive and CHRM5 agonist inactive.
COc1ccc(S(=O)(=O)N(C)C)cc1NC(=O)c1ccc2c(c1)NC(=O)C(C)S2 (stereo not drawn) was read as M4 ag inactive, CHRM5 antagonist inactive, M4 antag inactive, M4 PAM inactive, CHRM5 PAM inactive and CHRM5 agonist inactive.
Screening CCNc1nc(=S)nc(NC(C)C)[nH]1 returned M4 ag inactive, CHRM5 antagonist inactive, M4 antag inactive, M4 PAM inactive, CHRM5 PAM 18 and CHRM5 agonist inactive.
`Cc1c(CCOC(=O)c2ccc(Cl)cc2Cl)sc[n+]1CC(=O)c1ccccc1` gave M4 ag inactive, CHRM5 antagonist 45, M4 antag 44, M4 PAM inactive, CHRM5 PAM inactive and CHRM5 agonist inactive.
COCCNc1ccc(N2C(=O)CCCC2=O)cc1[N+](=O)[O-] was read as M4 ag inactive, CHRM5 antagonist inactive, M4 antag inactive, M4 PAM inactive, CHRM5 PAM inactive and CHRM5 agonist inactive.
O=C(O)CSCC(=O)N1CCN(c2nc3cc(Cl)ccc3s2)CC1 was read as M4 ag inactive, CHRM5 antagonist inactive, M4 antag inactive, M4 PAM inactive, CHRM5 PAM inactive and CHRM5 agonist inactive.
COc1ccccc1OC(C)C(=O)Nc1nc(-c2ccc(S(=O)(=O)N3CCOCC3)cc2)cs1 (stereo not drawn) was read as M4 ag inactive, CHRM5 antagonist inactive, M4 antag inactive, M4 PAM inactive, CHRM5 PAM inactive and CHRM5 agonist inactive.
`O=C(COc1ccc(C(F)(F)F)cc1[N+](=O)[O-])Nc1cccc(C(F)(F)F)c1` gave M4 ag inactive, CHRM5 antagonist inactive, M4 antag inactive, M4 PAM 29.5, CHRM5 PAM inactive and CHRM5 agonist inactive.
For OC(COC1CCCCC1)CN1CCCCC1 (stereo not drawn) the results were M4 ag inactive, CHRM5 antagonist inactive, M4 antag inactive, M4 PAM inactive, CHRM5 PAM inactive and CHRM5 agonist inactive.
For CCCCSc1ncc(C(=O)OCC)c(N)n1 the results were M4 ag inactive, CHRM5 antagonist inactive, M4 antag inactive, M4 PAM inactive, CHRM5 PAM inactive and CHRM5 agonist inactive.
For O=C(NCC1CCCN(Cc2ccc3nonc3c2)C1)c1cccc(C(F)(F)F)c1 (stereo not drawn) the results were M4 ag inactive, CHRM5 antagonist inactive, M4 antag inactive, M4 PAM inactive, CHRM5 PAM inactive and CHRM5 agonist inactive.
For Brc1ccc(-c2nnc3c4ccccc4nc(N4CCOCC4)n23)cc1 the results were M4 ag inactive, CHRM5 antagonist inactive, M4 antag inactive, M4 PAM 40, CHRM5 PAM inactive and CHRM5 agonist inactive.
Screening COC(=O)c1c(NC(=O)C2=COCCO2)sc(C)c1C returned M4 ag inactive, CHRM5 antagonist inactive, M4 antag inactive, M4 PAM 25, CHRM5 PAM inactive and CHRM5 agonist inactive.
Screening O=C(N/N=C/c1cn(-c2cccs2)nc1-c1ccccc1)c1ccccc1Br returned M4 ag inactive, CHRM5 antagonist inactive, M4 antag inactive, M4 PAM inactive, CHRM5 PAM inactive and CHRM5 agonist inactive.

Compound activity as filed in PubChem BioAssay.
